Experimental data: ChEMBL document CHEMBL1125226, “Antineoplastic activity of didemnin congeners: nordidemnin and modified chain analogues” (1991)
In brackets after ≈: the same amount, converted by molar mass.

Tests used:
[1] = tested on: L1210; experiment: In vitro cytostatic activity determined on L1210 leukemia cells at 24 hours.; format: functional; settings: Mus musculus, L1210, 24 h; read-out: ID50 (the source's name)
Procedure, shortened: (§1)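 Log-phase L1210 cells were seeded at 0.8 × 10⁵ cells/mL in RPMI 1640 with 20% heat-inactivated horse serum, 2 mmol/L L-glutamine, streptomycin and penicillin. Drugs in ethanol (0.5% final) were tested at several concentrations.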

[2] = tested on: L1210; experiment: In vitro cytostatic activity determined on L1210 leukemia cells at 48 hours.; format: functional; settings: Mus musculus, L1210, 48 h; read-out: ID50 (the source's name); procedure, shortened: as §1
[3] = tested on: P388; experiment: Antitumor activity against P388 Leukemia from CDF1 female mice (T/C) as median survival time of treated mice (T) over that of control mice (C) at a dose of 0.12 mg/kg/day; format: functional, Mus musculus
Procedure, shortened: (§2)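 CDF1 female mice (BALB/c ♀ × DBA/2 ♂) given 10⁶ P388 cells ip on day 0. Drug in 2% methanol given ip on days 1, 5 and 9, 10 mice per group and more controls. Toxicity is survivors on day 5, with weight change between days 1 and 5. Mortality followed 30 days. T/C% is treated over control median survival (NCI method), significant at ≥125%.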

[4] = tested on: P388; experiment: Antitumor activity against P388 Leukemia from CDF1 female mice as the number of survivors on day 5 at a dose of 0.75 mg/kg/day; format: functional, Mus musculus; procedure, shortened: as §2
[5] = tested on: P388; experiment: Antitumor activity against P388 Leukemia from CDF1 female mice as Median survival time of treated mice at a dose of 0.12 mg/kg/day; format: functional, Mus musculus; procedure, shortened: as §2
[6] = tested on: P388; experiment: Antitumor activity against P388 Leukemia from CDF1 female mice (T/C) as median survival time of treated mice (T) over that of control mice (C) at a dose of 0.75 mg/kg/day; format: functional, Mus musculus; procedure, shortened: as §2
[7] = tested on: P388; experiment: Antitumor activity against P388 Leukemia from CDF1 female mice as average weight change of animals between day 1 and day 5 after tumor implementation at a dose of 0.75 mg/kg/day; format: functional, Mus musculus
Procedure, shortened: (§3)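 P388 leukemia: CDF1 female mice were inoculated ip with 10⁶ cells on day 0. Treatment in 2% methanol was given ip on days 1, 5 and 9, with 10 mice per group and a larger control group. Body weight was recorded on days 1 and 5 post-implant, and the average change was reported.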

[8] = tested on: P388; experiment: Antitumor activity against P388 Leukemia from CDF1 female mice as Median survival time of treated mice at a dose of 0.75 mg/kg/day; format: functional, Mus musculus; procedure, shortened: as §2
[9] = tested on: P388; experiment: Antitumor activity against P388 Leukemia from CDF1 female mice as average weight change of animals between day 1 and day 5 after tumor implementation at a dose of 0.12 mg/kg/day; format: functional, Mus musculus; procedure, shortened: as §3

Structure (SMILES)	IC50 [1] [ng/mL]	IC50 [2] [ng/mL]	T/C [3] [%]	Toxicity [4]	median survival time, days [5]	T/C [6] [%]	Body weight change [7] [g]	median survival time, days [8]	Body weight change [9] [g]
COc1ccc(C[C@H]2C(=O)O[C@H](C)[C@H](NC(=O)[C@@H](CC(C)C)N(C)C(=O)C3CCCN3C(=O)[C@H](O)c3ccccc3)C(=O)NC(C(C)C)[C@H](O)CC(=O)O[C@@H](C(C)C)C(=O)[C@H](C)C(=O)N[C@@H](CC(C)C)C(=O)N3CCC[C@H]3C(=O)N2C)cc1 (some centres not stated)	2 (≈ 1.72 nM)	1.3 (≈ 1.12 nM)	134	1	16	159	-1.5	19	0.2
COc1ccc(C[C@H]2C(=O)O[C@H](C)C(NC(=O)[C@H](CC(C)C)N(C)C(=O)C3CCCN3C(=O)[C@@H](C)O)C(=O)NC(C(C)C)[C@H](O)CC(=O)O[C@@H](C(C)C)C(=O)[C@H](C)C(=O)N[C@@H](CC(C)C)C(=O)N3CCC[C@H]3C(=O)N2C)cc1 (some centres not stated)	1260 (≈ 1150 nM)	589 (≈ 536 nM)	–	–	–	–	–	–	–
CCCCCCCCCCCCCCCC(=O)N1CCCC1C(=O)N(C)[C@H](CC(C)C)C(=O)N[C@@H]1C(=O)NC(C(C)C)[C@H](O)CC(=O)O[C@@H](C(C)C)C(=O)[C@H](C)C(=O)N[C@@H](CC(C)C)C(=O)N2CCC[C@H]2C(=O)N(C)[C@@H](Cc2ccc(OC)cc2)C(=O)O[C@@H]1C (some centres not stated)	> 1000	> 1000	–	–	–	–	–	–	–
COc1ccc(C[C@H]2C(=O)O[C@H](C)[C@H](NC(=O)[C@@H](CC(C)C)N(C)C(=O)C3CCCN3C(=O)CCc3ccc(O)cc3)C(=O)NC(C(C)C)[C@H](O)CC(=O)O[C@@H](C(C)C)C(=O)[C@H](C)C(=O)N[C@@H](CC(C)C)C(=O)N3CCC[C@H]3C(=O)N2C)cc1 (some centres not stated)	4.8 (≈ 4.09 nM)	1.5 (≈ 1.28 nM)	123	1	14.7	157	-1.1	18.7	0.2
